Data set [1] can be described thus: folding enthalpy; higher = less favourable; fluorescence melt of hairpins on a sequencing array, two-state fit. The conditions noted are these: sodium 0.088 M. The method in brief: (§1)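 Folding enthalpy and melting temperature come from bootstrapped two-state fits to Cy3 fluorescence of library hairpins carrying annealed Cy3 and quencher oligos on a sequenced MiSeq flow cell. Imaging was done in 50 mM Na-HEPES pH 8.0, 25 mM NaCl, stepping by 2.5 °C up to 60 °C, and signals were normalised to pre-quench Cy3 and to control constructs. Results of four replicates were combined by inverse variance, and fitted temperatures were raised by 9.35 °C to match UV melts.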

Data set [2] can be described thus: melting temperature; fluorescence melt of hairpins on a sequencing array, two-state fit, raised by 9.35 °C to match UV melts. The settings on record: sodium 0.088 M. The method in brief: as §1

Regarding GGCTTTCGAAAGAAGGCC (((.(((....))).))), in data set [1], the folding enthalpy is -40.9 kcal/mol. In addition, the Tm in data set [2] was found to be 56.7 °C.

Turning to GCGGCAGCGAAAGCTCGC (((..(((....)))))), in data set [1], the folding enthalpy was -11.7 kcal/mol. Further, in data set [2], the Tm stood at 51.5 °C.

In the case of GTCCGCGGAAACACGGAC (((((.(....).))))), the folding enthalpy in data set [1] was -42 kcal/mol. The Tm in data set [2] turned out to be 54.2 °C.

For GAGCTGGGAAACCAACTC (((.(((....))).))), the folding enthalpy in data set [1] is -32 kcal/mol. In data set [2], the Tm amounted to 39.9 °C.

With GGACACGGAAACGTGCCC ((.((((....)))).)), the folding enthalpy in data set [1] was -27.9 kcal/mol. For the same sequence, the Tm in data set [2] was 54.5 °C.

GTGCTCGAAAGAGGCAC ((((((....))).))): in data set [1], the folding enthalpy is -24.7 kcal/mol. The Tm in data set [2] came to 55.2 °C.

Consider GTGGCTGGAAACGGCCAC (((((.(....).))))), for which the folding enthalpy in data set [1] is -47.5 kcal/mol. Besides, in data set [2], the Tm was 64 °C.

Consider GTAAACGGAAACGTTCAC ((.((((....)))).)), for which, in data set [1], the folding enthalpy is -23.6 kcal/mol. Further, the Tm in data set [2] stood at 32.4 °C.

As to GCATGGACGAAAGTCTGC (((..(((....)))))), in data set [1], the folding enthalpy is -19.1 kcal/mol. The Tm in data set [2] was 43 °C.

In the case of GAGCGTGGAAACACGCCC (.(((((....))))).), in data set [1], the folding enthalpy is -7.9 kcal/mol. Also, in data set [2], the Tm was determined as 47.9 °C.

For GCGTATGGAAACATGTGC ((..(((....)))..)), the folding enthalpy in data set [1] is -11.6 kcal/mol. Also, the Tm in data set [2] was 38.8 °C.

For the sequence GCGGTCGTCCGC ((((....)))), the folding enthalpy in data set [1] is -31.1 kcal/mol. In addition, the Tm in data set [2] was 56.9 °C.

Consider GCATGCGAAAGCACTTGC ((((((....)))..))), for which the folding enthalpy in data set [1] was -15.4 kcal/mol. Further, in data set [2], the Tm worked out at 37.7 °C.

On to GAAACTGAAAAGTTTC ((((((....)))))), for which the folding enthalpy in data set [1] is -31.5 kcal/mol. Moreover, in data set [2], the Tm turned out to be 50.4 °C.

GGTGGTCGAAAGACGACC (((.(((....))).))): the folding enthalpy in data set [1] is -38 kcal/mol. Further, in data set [2], the Tm is 56.8 °C.

On to GATCGCCGTTGCGATC ((((((....)))))), for which the folding enthalpy in data set [1] was -53.2 kcal/mol. Moreover, in data set [2], the Tm was found to be 66.2 °C.

Regarding GGCTACGAAAGTAGGCC ((((((....))).))), the folding enthalpy in data set [1] was -17.3 kcal/mol. Further, the Tm in data set [2] came to 57.6 °C.

Consider AATACGAAAGTATT (((((....))))), for which the folding enthalpy in data set [1] was -15.3 kcal/mol. Also, the Tm in data set [2] came to 44.8 °C.

GCCCGGCGAAAGCATGGC (((..((....))..))): the folding enthalpy in data set [1] is -19 kcal/mol. For the same sequence, the Tm in data set [2] was 56 °C.

For GCTGTTGGAAACGATAGC (((.(.(....).).))), the folding enthalpy in data set [1] was -20.9 kcal/mol. For the same sequence, the Tm in data set [2] came out at 32 °C.

As to GGTGCGGCGAAAGCCACC (((..(((....)))))), the folding enthalpy in data set [1] is -14 kcal/mol. In addition, the Tm in data set [2] was 48.2 °C.

On to GATCACATTTGTGATC ((((((....)))))), for which the folding enthalpy in data set [1] is -40.8 kcal/mol. The Tm in data set [2] was found to be 59.3 °C.

As for GTCATCGAAAGATGTGAC ((((((....)))..))), in data set [1], the folding enthalpy was -13.4 kcal/mol. Besides, the Tm in data set [2] is 35.7 °C.

GATCCCACCGGGATC ((((((...)))))): in data set [1], the folding enthalpy was -28.9 kcal/mol. The Tm in data set [2] was determined as 66.7 °C.

GTTCTGCGAAAGCAAAC (((.(((....)))))): the folding enthalpy in data set [1] was -13.5 kcal/mol. For the same sequence, the Tm in data set [2] was 36.9 °C.

Take GGAACACGAAAGTGCTCC (((.(((....))).))): in data set [1], the folding enthalpy was -40.7 kcal/mol. In data set [2], the Tm was found to be 50.2 °C.

As for GGTAGGGGAAACCCTACC (((((((....))))))), the folding enthalpy in data set [1] is -44.1 kcal/mol. In addition, in data set [2], the Tm amounted to 64.6 °C.

As to GATCCGACCTCGGATC ((((((....)))))), the folding enthalpy in data set [1] is -40.9 kcal/mol. Also, in data set [2], the Tm worked out at 59.1 °C.

Consider GCATTGGGAAACTAGTGC (((.(.(....).).))), for which, in data set [1], the folding enthalpy was -19.5 kcal/mol. For the same sequence, the Tm in data set [2] turned out to be 29.8 °C.

As for GGTCCTGGAAACAGGATC (.(((((....))))).), in data set [1], the folding enthalpy was -31.8 kcal/mol. Also, the Tm in data set [2] is 51 °C.

In the case of GTTGCGGGAAACCGTAGC (.(.(((....))).).), the folding enthalpy in data set [1] is -24.5 kcal/mol. In addition, the Tm in data set [2] stood at 36.1 °C.

In the case of GAATTGGGAAACTAATTC (((((.(....).))))), in data set [1], the folding enthalpy is -22.7 kcal/mol. Moreover, the Tm in data set [2] was 35.5 °C.

Take GAAGTGCCGAAAGGCTTC (((..(((....)))))): the folding enthalpy in data set [1] was -7.5 kcal/mol. For the same sequence, the Tm in data set [2] worked out at 35.5 °C.

For the sequence GAGCTAGAAATAGCTC ((((((....)))))), in data set [1], the folding enthalpy is -33.6 kcal/mol. Moreover, in data set [2], the Tm was found to be 53.4 °C.

As for GAGGCACCGAAAGGTCTC (((..(((....)))))), in data set [1], the folding enthalpy is -11.5 kcal/mol. Moreover, in data set [2], the Tm was 31.3 °C.

For the sequence GAATCCGAAAGGAGCTTC ((((((....)))..))), the folding enthalpy in data set [1] was -23.6 kcal/mol. Also, the Tm in data set [2] is 41.6 °C.

For the sequence GTACAAGGAAACTTGTGC (.(((((....))))).), the folding enthalpy in data set [1] is -22.3 kcal/mol. In addition, the Tm in data set [2] turned out to be 45.4 °C.

These data come from the array DNA melting data of Ke et al. (doi:10.1101/2024.01.08.574731).
